How the values were obtained:
[1] = Effect on action potential parameters in rabbit purkinje fiber up to 30 uM; format: ADME, tissue-based, Oryctolagus cuniculus
[2] = Clearance in cynomolgus monkey at 5 mg/kg, iv; format: ADME, organism-based, Macaca fascicularis; design: dose 5 mg/kg, route intravenous; conditions: in vivo
[3] = Antitumor activity against human GEO cells xenografted in athymic mouse at 60 mg/kg, po qd for 14 days; format: functional; conditions: 336 h, read-out: TGI
How it was run: (§1)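 Xenograft-bearing mice dosed orally once daily in propylene glycol/Tween80/water (40:10:50). TGI taken as percent tumor growth inhibition during treatment; significance from mean tumor weight at end of treatment; body weight loss and morbidity monitored.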

[4] = Volume of distribution at steady state in dog at 1.5 mg/kg, iv; format: ADME, organism-based, Canis lupus familiaris; design: dose 1.5 mg/kg, route intravenous; conditions: in vivo, read-out: Vdss
How it was run: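 Dog PK, average of two animals. Compound dosed as a PEG400/Tween80/water (50:0.1:50) solution, orally at 25 mg/kg and iv at 1.5 mg/kg. Oral data give Tmax; iv data give Vss.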

[5] = Antitumor activity against human KPL4 cells xenografted in athymic mouse at 60 mg/kg, po qd for 21 days; format: functional; conditions: KPL4, 504 h, read-out: TGI; how it was run: as §1
NCI-N87 [6] = assay: Antitumor activity against human NCI-N87 cells xenografted in athymic mouse at 120 mg/kg, po qd for 21 days; format: functional; conditions: NCI-N87, 504 h, read-out: TGI; how it was run: as §1
L2987 [7] = assay: Antitumor activity against human L2987 cells xenografted in athymic mouse at 180 mg/kg, po qd for 14 days; format: functional; conditions: L2987, 336 h, read-out: TGI; how it was run: as §1
[8] = molecular target: Receptor tyrosine-protein kinase erbB-2 (Homo sapiens, UniProt P04626); assay: Inhibition of human recombinant HER2 expressed in Sf9 cells by liquid scintillation counting
Chain of Receptor tyrosine-protein kinase erbB-2 (P04626 whole entry): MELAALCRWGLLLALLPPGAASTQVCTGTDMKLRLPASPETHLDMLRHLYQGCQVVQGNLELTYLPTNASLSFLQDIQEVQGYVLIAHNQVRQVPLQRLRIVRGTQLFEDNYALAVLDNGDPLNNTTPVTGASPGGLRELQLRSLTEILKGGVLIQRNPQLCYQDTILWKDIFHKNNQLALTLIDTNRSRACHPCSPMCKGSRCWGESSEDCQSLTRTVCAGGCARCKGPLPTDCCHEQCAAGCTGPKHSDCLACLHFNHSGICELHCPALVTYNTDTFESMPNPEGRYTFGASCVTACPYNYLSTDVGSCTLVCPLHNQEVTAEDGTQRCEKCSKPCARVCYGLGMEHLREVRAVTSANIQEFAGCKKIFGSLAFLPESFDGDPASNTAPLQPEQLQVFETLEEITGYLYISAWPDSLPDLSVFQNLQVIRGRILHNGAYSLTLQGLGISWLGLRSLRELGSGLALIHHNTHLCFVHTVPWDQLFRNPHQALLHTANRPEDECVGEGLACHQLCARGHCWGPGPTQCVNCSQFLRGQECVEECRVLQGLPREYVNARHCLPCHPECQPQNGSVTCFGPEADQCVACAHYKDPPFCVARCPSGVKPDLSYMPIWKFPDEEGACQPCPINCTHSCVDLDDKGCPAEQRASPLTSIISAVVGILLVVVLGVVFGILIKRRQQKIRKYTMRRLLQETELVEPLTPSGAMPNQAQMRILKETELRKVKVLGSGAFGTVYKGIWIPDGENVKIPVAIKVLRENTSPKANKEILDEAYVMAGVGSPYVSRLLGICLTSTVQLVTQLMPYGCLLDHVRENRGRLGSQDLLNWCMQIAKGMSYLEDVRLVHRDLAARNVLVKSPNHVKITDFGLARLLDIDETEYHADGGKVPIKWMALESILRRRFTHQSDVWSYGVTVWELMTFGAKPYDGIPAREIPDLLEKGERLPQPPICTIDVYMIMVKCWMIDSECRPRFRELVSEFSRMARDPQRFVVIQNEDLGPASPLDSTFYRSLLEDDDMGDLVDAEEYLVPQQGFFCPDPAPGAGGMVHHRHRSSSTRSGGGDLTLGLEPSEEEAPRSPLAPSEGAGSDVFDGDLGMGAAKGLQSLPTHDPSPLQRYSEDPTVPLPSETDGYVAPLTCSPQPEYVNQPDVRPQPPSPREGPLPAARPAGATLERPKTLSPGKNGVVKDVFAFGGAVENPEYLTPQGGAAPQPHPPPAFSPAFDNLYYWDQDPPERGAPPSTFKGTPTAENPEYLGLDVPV

[9] = AUC (0 to 24 hrs) in mouse at 120 mg/kg, po; format: ADME, organism-based; design: time < 24 hr, dose 120 mg/kg, route oral; conditions: plasma
How it was run: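 Mice were dosed orally at 120 mg/kg as a solution in PG/Tween80/water (40:10:50).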

Cytochrome P450 2D6 = Cytochrome P450 2D6 (Homo sapiens, UniProt P10635); assay: Inhibition of human CYP2D6; format: ADME
Chain of Cytochrome P450 2D6 (P10635 whole entry): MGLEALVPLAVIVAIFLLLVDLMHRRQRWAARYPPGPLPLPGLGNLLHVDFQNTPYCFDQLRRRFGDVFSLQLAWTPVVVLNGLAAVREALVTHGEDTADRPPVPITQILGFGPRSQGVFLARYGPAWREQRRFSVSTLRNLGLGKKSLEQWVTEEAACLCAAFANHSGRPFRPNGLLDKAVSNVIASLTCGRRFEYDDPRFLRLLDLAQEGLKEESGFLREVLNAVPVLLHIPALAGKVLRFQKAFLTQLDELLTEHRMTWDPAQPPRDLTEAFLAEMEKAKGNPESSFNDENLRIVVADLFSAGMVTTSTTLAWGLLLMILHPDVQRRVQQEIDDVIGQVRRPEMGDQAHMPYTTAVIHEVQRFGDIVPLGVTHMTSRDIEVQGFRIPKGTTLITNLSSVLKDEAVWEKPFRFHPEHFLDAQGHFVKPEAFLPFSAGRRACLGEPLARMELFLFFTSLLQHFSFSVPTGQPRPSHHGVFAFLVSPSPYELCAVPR

[10] = AUC (0 to 24 hrs) in rat at 10 mg/kg, po; format: ADME, organism-based; design: time < 24 hr, dose 10 mg/kg, route oral; conditions: plasma
NCI-N87 [11] = assay: Antiproliferative activity against human NCI-N87 cells after 72 hrs by MTT assay; format: functional, cell-based; conditions: NCI-N87, 72 h
[12] = Mean residence time in cynomolgus monkey at 5 mg/kg, iv; format: ADME, organism-based, Macaca fascicularis; design: dose 5 mg/kg, route intravenous; conditions: in vivo
[13] = Oral bioavailability in rat at 10 mg/kg; format: ADME, organism-based; conditions: in vivo
[14] = Protein binding in dog plasma at 10 uM by equilibrium dialysis; format: ADME, cell-free, Canis lupus familiaris; conditions: read-out: PPB (converted)
[15] = Metabolic stability in mouse liver microsomes assessed per mg of protein at 10 uM after 10 mins; format: ADME, Microsome
How it was run: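 Mouse liver microsomes incubated with compound at 10 µM for 10 min; metabolic rate expressed as nmol/min/mg protein.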

[16] = molecular target: T1, Epidermal growth factor receptor and ErbB2 (HER1 and HER2) (Homo sapiens) (UniProt P04626+P00533); assay: Inhibition of HER1/HER2-mediated MAPK phosphorylation in human GEO cells by Western blot; format: cell-based
Cytochrome P450 2C9 = Cytochrome P450 2C9 (Homo sapiens, UniProt P11712); assay: Inhibition of human CYP2C9; format: ADME
Chain of Cytochrome P450 2C9 (P11712 whole entry): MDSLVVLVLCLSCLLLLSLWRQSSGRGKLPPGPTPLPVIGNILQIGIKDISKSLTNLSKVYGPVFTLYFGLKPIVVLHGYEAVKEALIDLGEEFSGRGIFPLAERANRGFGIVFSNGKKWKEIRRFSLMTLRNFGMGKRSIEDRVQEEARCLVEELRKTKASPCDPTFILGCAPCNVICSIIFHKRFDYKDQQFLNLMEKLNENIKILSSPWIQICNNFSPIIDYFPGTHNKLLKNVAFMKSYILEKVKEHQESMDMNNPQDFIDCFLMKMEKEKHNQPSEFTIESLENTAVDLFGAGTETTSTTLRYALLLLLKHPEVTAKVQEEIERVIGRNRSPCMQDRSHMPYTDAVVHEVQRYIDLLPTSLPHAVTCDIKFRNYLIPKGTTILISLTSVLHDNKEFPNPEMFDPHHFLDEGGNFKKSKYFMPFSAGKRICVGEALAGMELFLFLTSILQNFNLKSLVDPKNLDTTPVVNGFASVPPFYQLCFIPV

L2987 [17] = assay: Antitumor activity against human L2987 cells xenografted in athymic mouse at 60 mg/kg, po qd for 14 days; format: functional; conditions: L2987, 336 h, read-out: TGI; how it was run: as §1
[18] = AUC (0 to 24 hrs) in dog at 25 mg/kg, po; format: ADME, organism-based, Canis lupus familiaris; design: time < 24 hr, dose 25 mg/kg, route oral; conditions: plasma
BT-474 = assay: Antiproliferative activity against human BT474 cells after 72 hrs by MTT assay; format: functional, cell-based; conditions: BT-474, 72 h
How it was run: (§2)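 Cell proliferation IC50 reported as the mean of three independent determinations. BT474 is a breast line (HER2+++/HER1+); A2780 serves as a HER-independent control.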

[19] = Antitumor activity against human KPL4 cells xenografted in athymic mouse at 180 mg/kg, po qd for 21 days; format: functional; conditions: KPL4, 504 h, read-out: TGI; how it was run: as §1
[20] = Half life in mouse plasma at 120 mg/kg, po; format: ADME, organism-based; design: dose 120 mg/kg, route oral
A2780 = assay: Antiproliferative activity against human A2780 cells after 72 hrs by MTT assay; format: functional, cell-based; conditions: A2780, 72 h; how it was run: as §2
[21] = Tmax in rat at 10 mg/kg, po; format: ADME, organism-based; design: dose 10 mg/kg, route oral; conditions: in vivo
How it was run: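 Rat PK, average of three animals. Solution formulation in PEG400/Tween80/water (50:0.1:50), given orally at 10 mg/kg or iv at 2.5 mg/kg. Tmax comes from oral dosing; Vss comes from iv dosing.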

NCI-N87 [22] = assay: Antitumor activity against human NCI-N87 cells xenografted in athymic mouse at 180 mg/kg, po qd for 21 days; format: functional; conditions: NCI-N87, 504 h, read-out: TGI; how it was run: as §1
[23] = Mean residence time in dog at 1.5 mg/kg, iv; format: ADME, organism-based, Canis lupus familiaris; design: dose 1.5 mg/kg, route intravenous; conditions: in vivo
[24] = AUC (0 to 4 hrs) in BALB/c mouse at 50 mg/kg, po; format: ADME, organism-based; design: time < 4 hr, dose 50 mg/kg, route oral; conditions: plasma
[25] = Cmax in BALB/c mouse at 50 mg/kg, po; format: ADME, organism-based; design: dose 50 mg/kg, route oral; conditions: in vivo
[26] = molecular target: Voltage-gated inwardly rectifying potassium channel KCNH2 (Homo sapiens, UniProt Q12809); assay: Inhibition of human ERG expressed in HEK cells; format: cell-based, HEK293
Chain of Voltage-gated inwardly rectifying potassium channel KCNH2 (Q12809 whole entry): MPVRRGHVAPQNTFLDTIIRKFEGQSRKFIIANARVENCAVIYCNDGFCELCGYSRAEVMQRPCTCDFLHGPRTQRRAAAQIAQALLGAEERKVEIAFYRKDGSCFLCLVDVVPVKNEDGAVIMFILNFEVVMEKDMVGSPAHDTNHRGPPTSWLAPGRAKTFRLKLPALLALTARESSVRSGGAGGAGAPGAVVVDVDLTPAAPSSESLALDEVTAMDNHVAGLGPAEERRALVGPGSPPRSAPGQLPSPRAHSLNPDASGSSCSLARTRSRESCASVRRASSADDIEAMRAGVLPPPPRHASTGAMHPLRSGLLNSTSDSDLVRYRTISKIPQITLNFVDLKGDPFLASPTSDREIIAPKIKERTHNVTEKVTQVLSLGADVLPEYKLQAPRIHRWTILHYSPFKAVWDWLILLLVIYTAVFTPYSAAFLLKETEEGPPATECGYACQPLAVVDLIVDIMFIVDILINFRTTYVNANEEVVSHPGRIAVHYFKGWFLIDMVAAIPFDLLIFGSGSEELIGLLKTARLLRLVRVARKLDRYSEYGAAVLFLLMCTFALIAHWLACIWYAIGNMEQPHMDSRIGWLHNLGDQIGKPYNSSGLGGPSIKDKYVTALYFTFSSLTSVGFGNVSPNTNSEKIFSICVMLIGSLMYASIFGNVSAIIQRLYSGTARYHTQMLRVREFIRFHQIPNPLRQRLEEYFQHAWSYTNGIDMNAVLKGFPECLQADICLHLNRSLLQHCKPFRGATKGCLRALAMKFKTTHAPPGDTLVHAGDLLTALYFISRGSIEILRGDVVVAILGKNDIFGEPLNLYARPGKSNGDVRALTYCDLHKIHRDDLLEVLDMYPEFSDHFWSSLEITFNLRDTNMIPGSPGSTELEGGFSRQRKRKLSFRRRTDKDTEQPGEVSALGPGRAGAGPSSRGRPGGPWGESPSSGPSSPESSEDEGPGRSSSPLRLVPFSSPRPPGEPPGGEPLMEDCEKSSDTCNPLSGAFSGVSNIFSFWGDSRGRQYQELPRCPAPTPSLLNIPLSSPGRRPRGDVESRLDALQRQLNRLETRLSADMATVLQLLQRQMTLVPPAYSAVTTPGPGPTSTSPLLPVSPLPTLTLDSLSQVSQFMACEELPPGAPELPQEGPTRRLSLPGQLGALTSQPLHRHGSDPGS

[27] = Oral bioavailability in mouse at 120 mg/kg; format: ADME, organism-based; conditions: in vivo
[28] = Oral bioavailability in dog at 25 mg/kg; format: ADME, organism-based, Canis lupus familiaris; conditions: in vivo
Mus musculus [29] = organism: Mus musculus; assay: Toxicity in athymic mouse bearing human tumor cells assessed as mortality; format: organism-based
How it was run: (§3)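 Mice carried human tumor xenografts (L2987, GEO, KPL4, N87) and were dosed orally once daily in propylene glycol/Tween80/water (40:10:50), with a q.d. × 21 schedule given. The L2987 dose levels included 30, 60 and 180 mg/kg. Toxicity was monitored during treatment as significant weight loss or morbidity.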

[30] = Mean residence time in mouse at 25 mg/kg, iv; format: ADME, organism-based; design: dose 25 mg/kg, route intravenous; conditions: in vivo
[31] = Antitumor activity against human GEO cells xenografted in athymic mouse at 120 mg/kg, po qd for 14 days; format: functional; conditions: 336 h, read-out: TGI; how it was run: as §1
[32] = molecular target: T1, Epidermal growth factor receptor and ErbB2 (HER1 and HER2) (Homo sapiens); assay: Inhibition of HER1/HER2 phosphorylation in human N87 cells by Western blot; format: cell-based; conditions: NCI-N87
Mus musculus [33] = organism: Mus musculus; assay: Toxicity in athymic mouse bearing human tumor cells assessed as weight loss; format: organism-based; how it was run: as §3
[34] = Antitumor activity against human GEO cells xenografted in athymic mouse at 180 mg/kg, po qd for 14 days; format: functional; conditions: 336 h, read-out: TGI; how it was run: as §1
[35] = molecular target: Receptor tyrosine-protein kinase erbB-4 (Homo sapiens, UniProt Q15303); assay: Inhibition of human recombinant HER4 expressed in Sf9 cells by liquid scintillation counting
Chain of Receptor tyrosine-protein kinase erbB-4 (Q15303 whole entry): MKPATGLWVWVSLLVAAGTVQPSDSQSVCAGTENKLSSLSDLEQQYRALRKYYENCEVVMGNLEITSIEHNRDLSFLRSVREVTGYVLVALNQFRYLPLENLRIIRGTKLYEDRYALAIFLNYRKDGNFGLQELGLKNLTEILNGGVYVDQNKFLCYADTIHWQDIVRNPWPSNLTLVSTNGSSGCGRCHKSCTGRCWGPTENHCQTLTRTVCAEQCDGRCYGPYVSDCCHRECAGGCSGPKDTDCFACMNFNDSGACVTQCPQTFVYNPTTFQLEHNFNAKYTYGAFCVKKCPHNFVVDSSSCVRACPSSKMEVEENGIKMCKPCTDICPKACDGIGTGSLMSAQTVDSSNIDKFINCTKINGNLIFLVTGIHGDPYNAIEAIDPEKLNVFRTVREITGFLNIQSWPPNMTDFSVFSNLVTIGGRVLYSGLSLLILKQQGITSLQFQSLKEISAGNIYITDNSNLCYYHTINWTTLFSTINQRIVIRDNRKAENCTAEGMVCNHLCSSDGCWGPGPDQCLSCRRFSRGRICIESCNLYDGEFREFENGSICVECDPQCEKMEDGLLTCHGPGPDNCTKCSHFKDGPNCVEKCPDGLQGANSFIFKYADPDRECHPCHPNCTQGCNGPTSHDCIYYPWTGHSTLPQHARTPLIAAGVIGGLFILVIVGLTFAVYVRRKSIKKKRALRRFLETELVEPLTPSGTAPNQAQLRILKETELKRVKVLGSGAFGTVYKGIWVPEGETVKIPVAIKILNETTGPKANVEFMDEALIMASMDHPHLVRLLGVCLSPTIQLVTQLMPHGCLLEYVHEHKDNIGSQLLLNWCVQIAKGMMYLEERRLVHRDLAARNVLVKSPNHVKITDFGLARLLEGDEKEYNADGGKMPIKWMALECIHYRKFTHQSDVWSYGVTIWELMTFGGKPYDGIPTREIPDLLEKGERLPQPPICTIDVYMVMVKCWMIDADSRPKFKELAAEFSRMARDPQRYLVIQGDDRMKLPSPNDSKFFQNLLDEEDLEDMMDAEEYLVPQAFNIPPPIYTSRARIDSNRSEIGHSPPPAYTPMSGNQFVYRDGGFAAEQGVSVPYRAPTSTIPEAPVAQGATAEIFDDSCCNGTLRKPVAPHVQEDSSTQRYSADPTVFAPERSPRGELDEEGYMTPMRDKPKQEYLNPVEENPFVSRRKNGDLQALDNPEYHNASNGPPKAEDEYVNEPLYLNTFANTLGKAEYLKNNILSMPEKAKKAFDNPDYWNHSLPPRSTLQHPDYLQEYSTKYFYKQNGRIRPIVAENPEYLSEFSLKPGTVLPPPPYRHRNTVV

[36] = Protein binding in cynomolgus monkey plasma at 10 uM by equilibrium dialysis; format: ADME, cell-free, Macaca fascicularis; conditions: read-out: PPB (converted)
Mus musculus [37] = assay: Plasma concentration in BALB/c mouse at 50 mg/kg, po; format: ADME, organism-based; design: dose 50 mg/kg, route oral; conditions: in vivo
How it was run: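 Compound given orally at 50 mg/kg as a solution in PEG400/Tween80/water (40:10:50) to three Balb/C mice. Plasma sampled over 4 h after dosing; AUC(0-4h), Cmax and 4 h concentration reported.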

[38] = molecular target: T1, Epidermal growth factor receptor and ErbB2 (HER1 and HER2) (Homo sapiens); assay: Inhibition of HER1/HER2-mediated AKT phosphorylation in human GEO cells by Western blot; format: cell-based
[39] = Cmax in cynomolgus monkey at 5 mg/kg, po; format: ADME, organism-based, Macaca fascicularis; design: dose 5 mg/kg, route oral; conditions: in vivo

With `Cc1c(NC(=O)OC[C@@H]2COCCN2)cn2ncnc(Nc3ccc4c(cnn4Cc4cccc(F)c4)c3)c12` [AC-480] the Activity [1] was “Non-toxic”, the clearance [2] was 10.5 mL/min/kg and the inhibition in vivo at 60 mg/kg [3] was 39%. It also gave a Vd [4] of 10.1 L/kg, an inhibition in vivo at 60 mg/kg [5] of 61% and an inhibition in vivo at 120 mg/kg (NCI-N87 [6]) of 81%. It also gave an inhibition in vivo at 180 mg/kg (L2987 [7]) of 99%, an IC50 [8] of 22 nM and an AUC(0-t) at 24 h [9] of 147 µM·h. The IC50 (Cytochrome P450 2D6) was over 40 µM, the AUC(0-t) at 24 h [10] was 2.9 µM·h and the IC50 (NCI-N87 [11]) was 450 nM. For the same compound, the MRT [12] was 6.4 h, the bioavailability [13] was 40% and the fraction unbound at 10 µM [14] was 0.029. For the same compound, the Stability [15] was 0.02 nmol/min, the inhibition [16] was “Dose-dependent effect” and the IC50 (Cytochrome P450 2C9) was 12 µM. It also gave an inhibition in vivo at 60 mg/kg (L2987 [17]) of 58%, an AUC(0-t) at 24 h [18] of 14 µM·h and an IC50 (BT-474) of 310 nM. The inhibition in vivo at 180 mg/kg [19] was 129%, the half-life [20] was 162 min and the IC50 (A2780) was over 10 µM. It also gave a Tmax [21] of 42 min, an inhibition in vivo at 180 mg/kg (NCI-N87 [22]) of 71% and an MRT [23] of 6.9 h. It also gave an AUC(0-t) at 4 h [24] of 13.3 µM·h, a Cmax [25] of 4.1 µM and an IC50 [26] of 4 µM. The bioavailability [27] was 83%, the bioavailability [28] was 49% and the Activity (Mus musculus [29]) was “Non-toxic”. For the same compound, the MRT [30] was 3.7 h, the inhibition in vivo at 120 mg/kg [31] was 95% and the inhibition [32] was “Dose-dependent effect”. The Activity (Mus musculus [33]) was “Non-toxic”, the inhibition in vivo at 180 mg/kg [34] was 88% and the IC50 [35] was 190 nM. For the same compound, the fraction unbound at 10 µM [36] was 0.031, the concentration (Mus musculus [37]) was 4.1 µM and the inhibition [38] was “Dose-dependent effect”. It also gave a Cmax [39] of 500 nM.

— ChEMBL document CHEMBL1154610, “Discovery and preclinical evaluation of [4-[[1-(3-fluorophenyl)methyl]-1H-indazol-5-ylamino]-5-methylpyrrolo[2,1-f][1,2,4]triazin-6-yl]carbamic acid, (3S)-3-morpholinylmethyl ester (BMS-599626), a selective and orally efficacious inhibitor of human epidermal growth factor receptor 1 and 2 kinases” (J Med Chem, 2009)
